Source: ChEMBL document CHEMBL3120122, “Highly potent HCV NS4B inhibitors with activity against multiple genotypes” (J Med Chem, 2014)

Columns and labels:
Hepatitis C virus [1] = test: Antiviral activity against HCV JFH-1 expressing NS4B infected in human HuH7 cells assessed as inhibition of viral RNA replication after 3 days by dual-glo luciferase reporter gene assay; type: functional, organism-based, Hepacivirus hominis; conditions: JFH-1, Huh-7, 72 h
[2] = Cytotoxicity against human HuH7 cells; type: cell-based, Huh-7
[3] = Lipophilicity, log D of the compound at pH 7.4 by chromatographic analysis; type: physicochemical; conditions: buffer
Hepatitis C virus [4] = test: Antiviral activity against HCV Con1 expressing wild type NS4B infected in human HuH7 cells assessed as inhibition of viral RNA replication after 3 days by dual-glo luciferase reporter gene assay; type: functional, organism-based, Hepacivirus hominis; conditions: isolate Con1, Huh-7, 72 h
Procedure, shortened: (§1)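 Measured in HCV replicon assays, not infection, using genotype 1a, 1b and 2a (JFH) replicons; the read-out is inhibition of replicon replication.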

Hepatitis C virus [5] = test: Antiviral activity against HCV Con1 expressing NS4B H94N mutant infected in human HuH7 cells assessed as inhibition of viral RNA replication after 3 days by dual-glo luciferase reporter gene assay; type: functional, organism-based, Hepacivirus hominis; conditions: isolate Con1, Huh-7, 72 h
Procedure, shortened: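 Tested in the HCV genotype 1b replicon assay carrying the NS4B H94N substitution, alongside the matched 1a, 1b and 2a-JFH replicon screens.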

Hepatitis C virus [6] = test: Antiviral activity against HCV H77 expressing wild type NS4B infected in human HuH7 cells assessed as inhibition of viral RNA replication after 3 days by dual-glo luciferase reporter gene assay; type: functional, organism-based, Hepacivirus hominis; conditions: genotype 1a H77, Huh-7, 72 h; procedure, shortened: as §1
Hepatitis C virus [7] = test: Antiviral activity against HCV ED43 expressing NS4B infected in human HuH7 cells assessed as inhibition of viral RNA replication after 3 days by dual-glo luciferase reporter gene assay; type: functional, organism-based, Hepacivirus hominis; conditions: ED43, Huh-7, 72 h
[8] = Selectivity ratio of EC50 for HCV JFH-1 expressing NS4B to EC50 for HCV Con1 expressing wild type NS4B; type: functional
Hepatitis C virus [9] = test: Antiviral activity against HCV genotype 2b expressing full length NS4B infected in human HuH7 cells assessed as inhibition of viral RNA replication after 3 days by dual-glo luciferase reporter gene assay; type: functional, organism-based, Hepacivirus hominis; conditions: Huh-7, 72 h
Hepatitis C virus [10] = test: Antiviral activity against HCV S52 expressing NS4B infected in human HuH7 cells assessed as inhibition of viral RNA replication after 3 days by dual-glo luciferase reporter gene assay; type: functional, organism-based, Hepacivirus hominis; conditions: S52, Huh-7, 72 h
[11] = Clearance in iv dosed Sprague-Dawley rat administered as 30 mins infusion; type: ADME, organism-based; conditions: in vivo
Hepatitis C virus [12] = test: Antiviral activity against HCV Con1 expressing NS4B H94S mutant infected in human HuH7 cells assessed as inhibition of viral RNA replication after 3 days by dual-glo luciferase reporter gene assay; type: functional, organism-based, Hepacivirus hominis; conditions: isolate Con1, Huh-7, 72 h
Hepatitis C virus [13] = test: Antiviral activity against HCV genotype 6a expressing NS4B infected in human HuH7 cells assessed as inhibition of viral RNA replication after 3 days by dual-glo luciferase reporter gene assay; type: functional, organism-based, Hepacivirus hominis; conditions: Huh-7, 72 h
[14] = Volume of distribution at steady state in iv dosed Sprague-Dawley rat administered as 30 mins infusion; type: ADME, organism-based; conditions: in vivo, read-out: Vdss
[15] = Intrinsic clearance in rat liver microsomes at 3 uM after 1 hr in presence of NADPH and UDP-glucuronic acid; type: ADME; conditions: read-out: CLH (converted)
[16] = Half life in iv dosed Sprague-Dawley rat administered as 30 mins infusion; type: ADME, organism-based; conditions: in vivo
[17] = Oral bioavailability in Sprague-Dawley rat; type: ADME, organism-based; conditions: in vivo
[18] = Intrinsic clearance in human liver microsomes at 3 uM after 1 hr in presence of NADPH and UDP-glucuronic acid; type: ADME; conditions: read-out: CLH (converted)
[19] = Displacement of tritium labeled (R)-6-cyclopropyl-4-methyl-N-(morpholin-3-ylmethyl)-8-(trifluoromethyl)quinoline-2-carboxamide from recombinant HCV genotype 1b C-terminal His6-tagged NS4B expressed in baculovirus infected insect SF9 cells after overnight incubation by scintillation proximity assay; design: species or system Hepatitis C virus subtype 1b
Hepatitis C virus [20] = test: Selectivity ratio of EC50 for HCV Con1 expressing NS4B H94N mutant to EC50 for HCV Con1 expressing wild type NS4B; type: functional, Hepacivirus hominis, isolate Con1

Structure (SMILES) | EC50 (Hepatitis C virus [1]) [nM] | CC50 [2] [nM] | chromatographic logD [3] | EC50 (Hepatitis C virus [4]) [nM] | EC50 (Hepatitis C virus [5]) [nM] | EC50 (Hepatitis C virus [6]) [nM] | EC50 (Hepatitis C virus [7]) [nM] | Ratio EC50 [8] | EC50 (Hepatitis C virus [9]) [nM] | EC50 (Hepatitis C virus [10]) [nM] | clearance [11] [mL/min/kg] | EC50 (Hepatitis C virus [12]) [nM] | EC50 (Hepatitis C virus [13]) [nM] | Vd [14] [L/kg] | CLint scaled at 3 µM [15] [mL/min/kg] | half-life [16] [h] | bioavailability [17] [%] | CLint scaled at 3 µM [18] [mL/min/kg] | Kd [19] [nM] | Ratio EC50 (Hepatitis C virus [20])
Cc1cc(-c2nnc(N[C@H]3C[C@@H](O)C3)o2)nc2c(C(C)(C)C)cc(OCC(F)(F)F)cc12 | 208 | 10800 | 3.4 | 1.3 | 41 | – | – | – | – | – | – | – | – | – | – | – | – | – | – | –
Cc1cc(-c2nnc(N[C@@H]3CCC[C@H](O)C3)o2)nc2c(C(C)(C)C)cc(OCC(F)(F)F)cc12 | 96 | 20900 | 4 | 0.32 | 5.5 | 0.09 | 1.5 | 300 | 0.9 | 30 | – | – | – | – | – | – | – | – | – | –
Cc1cc(-c2nnc(N[C@@H]3CCC[C@H](O)C3)o2)nc2c(C(C)(C)C)cc(NCC(F)(F)F)cc12 | 3 | 6250 | 3.6 | 0.09 | 0.6 | 0.08 | 0.9 | 30 | 0.6 | 3.7 | 10.8 | 0.34 | 3.1 | 2.4 | 4 | 11 | 88 | 3.67 | – | –
Cc1cc(-c2nnc(NCC3OCCO3)o2)nc2c(C(C)(C)C)cc(NCC(F)(F)F)cc12 | 1100 | 16000 | 3.6 | 0.15 | 4.3 | – | – | – | – | – | – | – | – | – | – | – | – | – | – | –
Cc1cc(-c2nnc(N[C@H]3CCC[C@@H](O)C3)o2)nc2c(C(C)(C)C)cc(NCC(F)(F)F)cc12 | 201 | – | – | – | – | – | – | – | – | – | – | – | – | – | – | – | – | – | – | –
Cc1cc(-c2nnc(NC3CCCC3)o2)nc2c(C(C)(C)C)cc(NCC(F)(F)F)cc12 | 525 | 15800 | 4.6 | 0.15 | 5.2 | – | – | – | – | – | – | – | – | – | – | – | – | – | – | –
Cc1cc(-c2nnc(N[C@H]3C[C@](O)(C(F)F)C3)o2)nc2c(C(C)(C)C)cc(OCC(F)(F)F)cc12 | 684 | 6240 | 4.1 | 0.32 | 3.4 | – | – | – | – | – | – | – | – | – | – | – | – | – | – | –
Cc1cc(-c2nnc(N[C@H]3C[C@](O)(C(F)F)C3)o2)nc2c(C(C)(C)C)cc(NCC(F)(F)F)cc12 | 25 | 5440 | 3.7 | 0.08 | 0.74 | 0.05 | 0.76 | 312 | 0.16 | 2.3 | 14.5 | 4.4 | – | 5 | 3.67 | 5.2 | 25 | 3.33 | – | –
Cc1cc(-c2nnc(Nc3ccccc3)o2)nc2c(C(F)(F)F)cc(-c3ccccc3)cc12 | > 20000 | 86400 | 5.6 | 5.9 | – | – | – | – | – | – | 17.5 | – | – | 1.8 | 11.7 | 2.3 | – | 7.67 | – | –
Cc1cc(-c2nnc(NC3CCCC3)o2)nc2c(C(C)(C)C)cc(OCC(F)(F)F)cc12 | 3030 | – | 4.9 | 0.63 | 35 | – | – | – | – | – | – | – | – | – | – | – | – | – | – | –
COc1cc(C(F)(F)F)c2nc(-c3nnc(NCC4OCCO4)o3)cc(C)c2c1 | – | 50000 | 3.4 | 32 | 719 | – | – | – | – | – | – | – | – | – | – | – | – | – | – | –
Cc1cc(-c2nnc(NCC3OCCO3)o2)nc2c(C(C)(C)C)cc(OCC(F)(F)F)cc12 | 3580 | 20400 | 3.9 | 1.3 | 54 | 0.9 | – | 2720 | – | – | – | – | – | – | – | – | – | – | 31 | 42
Cc1cc(-c2nnc(N[C@H]3C[C@H](O)C3)o2)nc2c(C(C)(C)C)cc(OCC(F)(F)F)cc12 | 5220 | 25900 | – | 3.5 | 714 | – | – | – | – | – | – | – | – | – | – | – | – | – | – | –
Cc1cc(-c2nnc(NCC3OCCO3)o2)nc2c(C(F)(F)F)cc(OCC(F)(F)F)cc12 | 15600 | 26600 | 3.6 | 5 | 206 | – | – | – | – | – | – | – | – | – | – | – | – | – | – | –
